pIC50: −log10 of the molar value. Activity calls are given as the source filed them. No cut-off for these calls is given here.
Test system: not listed separately
Assay: Tmax in C57BL6 mouse plasma at 10 mg/kg, ip by LC-MS/MS analysis
Format: ADME, organism-based
Conditions: not given
Summary of the method: (§1)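 Adult male C57/BL6 mice, n=4 per group, single 10 mg/kg i.p. dose, saline vehicle. Plasma and brain collected at set times after injection. Brains homogenized in acetonitrile with 0.1% formic acid and passed through lipid-removal cartridges. Compound quantified by LC-MS/MS on C18 with formic acid water/methanol step gradient; LOQ 0.1 ng/mL, linear 0.1-100.0 ng/mL.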

Work on `O=c1c2ccccc2sn1CCc1ccccc1` yielded a Tmax of 15 min.

Biological target: Monoglyceride lipase (Rattus norvegicus, UniProt Q8R431, C208A)
Assay: Inhibition of recombinant rat MGL C208A mutant expressed in human HeLa cells using 2-oleoylglycerol as substrate preincubated for 10 mins followed by substrate addition and measured after 10 mins by LC-MS analysis
Format: cell-based
Conditions: not given

Sequence of Monoglyceride lipase (Rattus norvegicus, UniProt Q8R431, C208A) (Q8R431 whole entry C208A): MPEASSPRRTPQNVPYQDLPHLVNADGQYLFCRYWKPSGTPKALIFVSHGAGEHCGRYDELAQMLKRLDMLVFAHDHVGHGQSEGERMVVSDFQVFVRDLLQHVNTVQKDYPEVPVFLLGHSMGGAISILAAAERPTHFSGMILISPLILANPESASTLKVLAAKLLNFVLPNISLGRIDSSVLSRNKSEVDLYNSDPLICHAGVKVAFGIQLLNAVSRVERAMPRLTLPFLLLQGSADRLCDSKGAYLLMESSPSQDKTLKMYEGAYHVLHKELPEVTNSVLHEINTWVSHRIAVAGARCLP

In order of rising pIC50:
1. O=c1c2ccccc2sn1NCCCCCNn1sc2ccccc2c1=O  6.66
2. O=c1c2ccccc2sn1NCCCCCCNn1sc2ccccc2c1=O  7.08
3. O=c1c2ccccc2sn1NCc1ccccc1  7.35

Test system: N2a
Assay: Protection against H2O2-induced toxicity in mouse Neuro2a cells assessed as reduction in LDH release at 1 uM preincubated for 30 mins followed by H2O2 challenge and measured after 24 hrs in presence of CB1 receptor antagonist rimonabant
Format: functional, cell-based
Conditions: not given
Summary of the method: (§2)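 Neuro-2a cells seeded 5×10^3/well, after 24 h pretreated with agents 30 min, then H2O2 300 µM for 24 h; LDH release into medium measured by absorbance with cytotoxicity detection kit; mean ± SEM; t test or one-way ANOVA with Dunnett's.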

In the case of `O=c1c2ccccc2sn1CCc1ccccc1`, the Activity was “inactive”.
With `O=C(Oc1ccc([N+](=O)[O-])cc1)N1CCC(C(O)(c2ccc3c(c2)OCO3)c2ccc3c(c2)OCO3)CC1` the Activity was “inactive”.

Test system: not listed separately
Assay: Glutathione reactivity in pH 7.4 phosphate buffered saline assessed as GSH-adduct formation by measuring parent compound level at 100 uM measured after 60 mins by HR-MS analysis
Format: ADME
Conditions: buffer, pH 7.4, 1 h, BLD = below limit of detection
Summary of the method: (§3)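 BTZ 100 µM final (from 10 mM DMSO stock, 1% DMSO final) with GSH 200 µM final in 10 mM PBS pH 7.4 at 37.0 °C; sampled at 60 min (steady state). GSH, GSSG and BTZ quantified by LC/UV (210 nm for GSH/GSSG, 254 nm for BTZ) against PBS standard curves; products identified by HR-MS (Orbitrap). Mean ± SEM, n = 3-4.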

In the case of `O=c1c2ccccc2sn1CCc1ccccc1`, the Activity was “Bld”.

Test system: not listed separately
Assay: Tmax in C57BL6 mouse brain at 10 mg/kg, ip by LC-MS/MS analysis
Format: ADME, organism-based
Conditions: not given
Summary of the method: as §1

`O=c1c2ccccc2sn1CCc1ccccc1` showed a Tmax of 15 min.

Test system: N2a
Assay: Protection against H2O2-induced toxicity in mouse Neuro2a cells assessed as reduction in LDH release at 1 uM preincubated for 30 mins followed by H2O2 challenge and measured after 24 hrs
Format: functional, cell-based
Conditions: not given
Summary of the method: as §2

With `O=c1c2ccccc2sn1CCc1ccccc1` the Activity was “Active”.
For `O=C(Oc1ccc([N+](=O)[O-])cc1)N1CCC(C(O)(c2ccc3c(c2)OCO3)c2ccc3c(c2)OCO3)CC1`, the Activity was “Active”.

Test system: not listed separately
Assay: Drug metabolism in pH 7.4 phosphate buffered saline assessed as N-(2-phenylethyl)-2-[[2-(2-phenylethylcarbamoyl)phenyl]disulfanyl]benzamide formation at 100 uM measured after 60 mins in presence of N-(2-phenylethyl)-2-sulfanyl-benzamide by HR-MS analysis
Conditions: not given
Summary of the method: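 Compound 100 μM final (from 10 mM DMSO stock, 1% DMSO) with GSH 200 μM final in 10 mM PBS pH 7.4 at 37 °C; species quantified at t = 60 min by LC/UV (210/254 nm) and HR-MS (Orbitrap, ESI); mean ± SEM, n = 3-4.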

With `O=c1c2ccccc2sn1CCc1ccccc1` the Drug metabolism was “Metabolite detected”.

Biological target: Monoglyceride lipase (Rattus norvegicus, UniProt Q8R431, C201A)
Assay: Inhibition of recombinant rat MGL C201A mutant expressed in human HeLa cells using 2-oleoylglycerol as substrate preincubated for 10 mins followed by substrate addition and measured after 10 mins by LC-MS analysis
Format: cell-based
Conditions: not given

Sequence of Monoglyceride lipase (Rattus norvegicus, UniProt Q8R431, C201A) (Q8R431 whole entry C201A): as the sequence (Q8R431 whole entry C208A) above, with C201A, A208C counted along it

In order of falling pIC50:
1. O=c1c2ccccc2sn1NCc1ccccc1  7.26
2. O=c1c2ccccc2sn1NCCCCCCNn1sc2ccccc2c1=O  6.94
3. O=c1c2ccccc2sn1NCCCCCNn1sc2ccccc2c1=O  6.64

Test system: not listed separately
Assay: Ratio of drug level in brain to plasma of C57BL6 mouse at 10 mg/kg, ip by LC-MS/MS analysis
Format: ADME, organism-based
Conditions: not given
Summary of the method: as §1

In the case of `O=c1c2ccccc2sn1CCc1ccccc1`, the BPR was 4.5%.

Test system: not listed separately
Assay: Glutathione reactivity in pH 7.4 phosphate buffered saline assessed as GSH-adduct formation by measuring GSH level at 100 uM measured after 60 mins by HR-MS analysis
Format: ADME
Conditions: buffer, pH 7.4, 1 h
Summary of the method: as §3

In the case of `O=c1c2ccccc2sn1CCc1ccccc1`, the Activity was 73.4 µM.

Test system: Mus musculus
Assay: In vivo inhibition of MGL in C57BL6 mouse assessed as increase in 2-AG level at 10 mg/kg, ip measured after 2 hrs by LC-MS/MS analysis
Format: functional, organism-based
Conditions: not given
Summary of the method: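 Adult male C57/BL6 mice, n=4 per group, single 10 mg/kg i.p. dose, saline vehicle; brains collected 2 h post-injection; lipids extracted from homogenate and 2-AG measured by LC-MS (triple quadrupole, ESI positive, isocratic C18); two-tailed t test or ANOVA with Dunnett's.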

In the case of `O=c1c2ccccc2sn1CCc1ccccc1`, the inhibition was “Active”.

Biological target: T1, Monoglyceride lipase (Rattus norvegicus, UniProt Q8R431)
T1 sequence (Q8R431 whole entry): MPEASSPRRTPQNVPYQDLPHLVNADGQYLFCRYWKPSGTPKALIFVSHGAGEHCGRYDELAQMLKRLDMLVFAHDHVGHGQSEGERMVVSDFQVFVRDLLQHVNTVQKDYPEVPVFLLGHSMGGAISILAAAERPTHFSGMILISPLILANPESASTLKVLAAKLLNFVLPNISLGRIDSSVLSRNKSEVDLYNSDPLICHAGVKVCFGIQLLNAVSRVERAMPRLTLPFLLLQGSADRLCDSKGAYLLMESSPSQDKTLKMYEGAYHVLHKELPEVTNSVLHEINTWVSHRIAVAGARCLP
Assay: Inhibition of recombinant rat MGL expressed in human HeLa cells using 2-oleoylglycerol as substrate preincubated for 10 mins followed by substrate addition and measured after 10 mins by LC-MS analysis
Format: cell-based
Conditions: not given

In order of rising pIC50:
1. Cc1cccc2c(=O)n(CCc3ccccc3)sc12  4.88
2. O=c1c2ccc(O)cc2sn1CCc1ccccc1  5.59
3. O=c1ccsn1CCc1ccccc1  6.12
4. COc1ccc2sn(CCc3ccccc3)c(=O)c2c1  6.25
5. COc1ccc2c(=O)n(CCc3ccccc3)sc2c1  6.29
6. O=c1c2ccccc2sn1NCc1ccc(-c2ccccc2)cc1  6.49
7. O=c1[nH]sc2ccccc12  6.51
8. O=C(O)c1ccc(CNn2sc3ccccc3c2=O)cc1  6.56
9. O=c1c2ccc([N+](=O)[O-])cc2sn1CCc1ccccc1  6.62
10. O=c1c2ccccc2sn1CCCCCCN1CCCCC1  6.71
11. CN(Cc1ccccc1)n1sc2ccccc2c1=O  6.72
12. O=c1c2cc([N+](=O)[O-])ccc2sn1CCc1ccccc1  6.79
13. O=c1c2cc(O)ccc2sn1CCc1ccccc1  6.87
14. COC(=O)c1ccc(CNn2sc3ccccc3c2=O)cc1  7.03
15. Cn1sc2ccccc2c1=O  7.23
16. O=c1c2ccccc2sn1C1CCCCC1  7.26
17. O=c1c2ccccc2sn1CCc1ccc2ccccc2c1  7.27
18. O=c1c2ccccc2sn1CCc1cccc2ccccc12  7.66
19. O=c1c2ccccc2sn1NCc1ccccc1  7.71
20. O=c1c2ccccc2sn1NCCCCCCNn1sc2ccccc2c1=O  7.77
21. O=c1c2ccccc2sn1NCCCCCNn1sc2ccccc2c1=O  7.94

Test system: not listed separately
Assay: Glutathione reactivity in pH 7.4 phosphate buffered saline assessed as GSH-adduct formation by measuring oxidized GSH level at 100 uM measured after 60 mins by HR-MS analysis
Format: ADME
Conditions: buffer, pH 7.4, 1 h
Summary of the method: as §3

For `O=c1c2ccccc2sn1CCc1ccccc1`, the Activity was 61.8%.

Biological target: Monoglyceride lipase (Rattus norvegicus, UniProt Q8R431, C201A/C208A)
Assay: Inhibition of recombinant rat MGL C201A/C208A mutant expressed in human HeLa cells using 2-oleoylglycerol as substrate preincubated for 10 mins followed by substrate addition and measured after 10 mins by LC-MS analysis
Conditions: not given

Sequence of Monoglyceride lipase (Rattus norvegicus, UniProt Q8R431, C201A/C208A) (Q8R431 whole entry C201A/C208A): as the sequence (Q8R431 whole entry C208A) above, with C201A counted along it

In order of falling pIC50:
1. O=c1c2ccccc2sn1NCc1ccccc1  6.11
2. O=c1c2ccccc2sn1NCCCCCNn1sc2ccccc2c1=O  5.84
3. O=c1c2ccccc2sn1NCCCCCCNn1sc2ccccc2c1=O  5.68
